Assay results collected from several papers.
Lines come from different studies, so protocols differ.
Target: Mitogen-activated protein kinase 12 (MAPK12, Homo sapiens, UniProt P53778)
Residues used in one study (P53778 1-367): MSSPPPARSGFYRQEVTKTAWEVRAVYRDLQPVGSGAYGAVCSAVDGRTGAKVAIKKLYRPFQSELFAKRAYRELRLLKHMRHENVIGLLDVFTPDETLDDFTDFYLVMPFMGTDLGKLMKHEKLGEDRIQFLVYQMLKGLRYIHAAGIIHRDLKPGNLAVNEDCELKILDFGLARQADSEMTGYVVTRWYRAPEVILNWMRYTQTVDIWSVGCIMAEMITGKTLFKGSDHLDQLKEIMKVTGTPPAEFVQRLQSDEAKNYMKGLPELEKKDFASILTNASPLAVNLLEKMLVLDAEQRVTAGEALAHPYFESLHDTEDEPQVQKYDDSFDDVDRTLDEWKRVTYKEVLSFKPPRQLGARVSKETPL

SMILES | test | setting | measurement | result
CCCS(=O)(=O)Nc1ccc(F)c(C(=O)c2c[nH]c3ncc(-c4ccc(Cl)cc4)cc23)c1F | enzyme activity, inhibitor | 1 µM | inhibition | < 10%
NS(=O)(=O)c1cc(NC(=O)Cc2ccccc2)ccc1Oc1cccc(Cl)c1 | cell-free assay, competition with immobilised ligand | 1 µM | remaining binding | 100%
CC(C)(C)c1nc2c(s1)c1nc(N)ncc1c1ccc(NS(=O)(=O)c3c(F)cccc3F)c(F)c12 | enzyme activity, inhibitor, radiometric | 1 µM | remaining activity | 100%
CCS(=O)(=O)c1cc2cc(C[C@](O)(CC(C)(C)c3ccc(F)cc3C(N)=O)C(F)(F)F)[nH]c2cn1 | cell-free assay, competition with immobilised ligand | 1 µM | remaining binding | 100%
O=C1Nc2ccc(Cl)cc2C1=Cc1cc(Cl)c(O)c(Cl)c1 | cell-free assay | 0.5 µM | remaining signal | 90.5%
Cn1c(=O)n(-c2ccc(C(C)(C)C#N)cc2)c2c3cc(-c4cnc5ccccc5c4)ccc3ncc21 | enzyme activity, inhibitor | 10 µM | remaining activity | 101%
Nc1nc(NC2CCCCC2)sc1C(=O)c1ccccc1 | enzyme activity, inhibitor | 10 µM | remaining activity | 71%
COc1cc(Nc2cnc(C#N)c(O[C@H](C)CN(C)C)n2)ncc1-c1cnn(C)c1 | enzyme activity, inhibitor, radiometric | 10 µM | remaining activity | 109%
Cc1ccc(Nc2nccc(N(C)c3ccc4c(C)n(C)nc4c3)n2)cc1S(N)(=O)=O | enzyme activity, inhibitor | 0.3 µM | inhibition | -5%
CC/C(=N\NC(=O)NCc1cccc(O)c1)c1ccc(O)c(C)c1O | enzyme activity, inhibitor | 0.1 µM | inhibition | -1.6%
Nc1c(C(=O)NCc2ccc(C(=O)NCCCC3CCCCC3)cc2)cnn1-c1ccccc1 | cell-free assay, competition with immobilised ligand | 0.1 µM | remaining binding | 100%
CC(C)(O)[C@H]1CC[C@H](Nc2ccc3ncc(-c4cccc(C(F)(F)F)c4)n3n2)CC1 | enzyme activity, inhibitor | 1 µM | remaining activity | 93.8%
CCC(=O)N[C@H]1CC[C@@H](C(=O)N(C)c2ccc(-c3nc4ccccc4o3)cc2)C1 | cell-free assay, competition with immobilised ligand | 1 µM | remaining binding | 67%
CN1CC(Oc2cnc(C#N)cc2-c2ccn3nc(NC(=O)C4CC4)cc3c2)C1 | enzyme activity, inhibitor | 1 µM | inhibition | -1%
Cc1c(NC(=O)c2cc(C(N)=O)nc3cc(F)ccc23)c(C(F)(F)F)nn1Cc1ccc(C(C)(C)C)cc1 | cell-free assay, competition with immobilised ligand | 1 µM | remaining binding | 56%
Cc1cnc(NC2CCOCC2)nc1-n1cnc(C(=O)NC(CN)c2cc(F)cc(Cl)c2)c1 (stereo not shown) | enzyme activity, inhibitor, radiometric | 1 µM | remaining activity | 48%
CCOc1cc(-c2nncn2C)ccc1Nc1ncc2cc(C)nc(NCC(C)(C)C)c2n1 | enzyme activity, inhibitor, FRET | 1 µM | inhibition | < 15%
CCCOc1ccc(OC)c(F)c1C(=O)c1ccc(C(=O)N[C@@H]2CNC[C@H]2NC(=O)c2ccc3[nH]ncc3c2)cc1 | enzyme activity, inhibitor | 10 µM | remaining activity | 97%
O=C(Nc1cccnn1)N1CCC(=Cc2cccc(Oc3ccc(C(F)(F)F)cn3)c2)CC1 | cell-free assay, competition with immobilised ligand | 1 µM | remaining binding | 100%
Oc1cccc(-c2nc(N3CCOCC3)c3oc4ncccc4c3n2)c1 | enzyme activity, inhibitor | 10 µM | remaining activity | 76%
C[C@H](c1ccc(F)cc1)N(Cc1cccc(C(=O)O)c1)C(=O)c1cnc2ccccc2c1 | cell-free assay, competition with immobilised ligand | 1 µM | remaining binding | 65%
O=C(Nc1cnn(-c2csc(C(=O)NC3COC3)c2)c1)Nc1c(F)cccc1Cl | enzyme activity, inhibitor | 5 µM | remaining activity | 98.3%
CCN(CC)CCNC(=O)c1c(C)[nH]c(/C=C2\C(=O)Nc3ccc(F)cc32)c1C | enzyme activity, inhibitor | 10 µM | inhibition | -3%
O=C1NC(=O)c2cc(Nc3ccc(F)cc3)c(Nc3ccc(F)cc3)cc21 | cell-free assay | 0.5 µM | remaining signal | 93.6%
CCOC(=O)c1cc2cc(-c3cc(C(=O)NCc4ccc(C(=O)O)cc4)nn3C)ccc2[nH]1 | cell-free assay, competition with immobilised ligand | 0.1 µM | remaining binding | 77%
N#CCCc1ccc2c(c1)-c1[nH]c3ccc([N+](=O)[O-])cc3c1CC(=O)N2 | cell-free assay | 0.5 µM | remaining signal | 98.9%
Nc1nc(Nc2ccccc2)sc1C(=O)c1c(F)cccc1F | enzyme activity, inhibitor | 10 µM | remaining activity | 77%
COc1cc2ncnc(Nc3ccc(Oc4ccccc4)c(C)c3C)c2cc1OC | enzyme activity, inhibitor | 1 µM | inhibition | 2%
